Data on 15 compounds can be found in ChEMBL document CHEMBL1833971, “Towards rational design of cannabinoid receptor 1 (CB1) antagonists for peripheral selectivity” (Bioorg Med Chem Lett, 2011).

Molecules are shown by their SMILES.

The target of data set [1] is T1, Cannabinoid receptor 1 (Homo sapiens, UniProt P21554). Kind of data set: Displacement of [3H]-SR141716A from human CB1 receptor expressed in CHO-K1 cells after 1 hr by liquid scintillation counting. Format: cell-based.
The subject of another data set is MDCK. Kind of data set: Permeability from apical to basolateral side of MDR1 transfected MDCK cells at 3.16 uM after 1 hr by LC/MS analysis. The format is ADME, cell-based, Canis lupus familiaris. Conditions: dog. Put shortly:
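MDCK-mdr1 cells grown on filters for 4 days to confluence. Compound added apically at 3.16 μM, incubated 1 hr at 37°C. Apical-to-basal transport quantified by mass spectrometry in MRM mode, tuned per compound by infusion.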

The target in a further data set is Cannabinoid receptor 2 (Homo sapiens, UniProt P34972). Kind of data set: Displacement of [3H]-CP55940 from human CB2 receptor expressed in CHO-K1 cells after 1 hr by liquid scintillation spectrometry. Format: cell-based. Put shortly:
(§1)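 Membranes from CHO-K1 cells over-expressing CB1 or CB2 used for [3H]CP55940 displacement, giving Ki at each receptor. Selectivity taken as the comparison of the CB2 and CB1 Ki values.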
A general note: In a radioligand displacement assay an active substance lowers the binding of a labelled ligand.

Data set [2] concerns the target T1, Cannabinoid receptor 1. Kind of data set: Displacement of [3H]-CP55940 from human CB1 receptor expressed in CHO-K1 cells after 1 hr by liquid scintillation spectrometry. Format: cell-based.
For data set [3], the target named is T1, Cannabinoid receptor 1. Kind of data set: Antagonist activity at human CB1 receptor transfected in CHO-K1 cells co-expressing G-alpha-q16 protein assessed as inhibition of G-alpha-q16 protein-mediated intracellular calcium mobilization. The format is functional, cell-based.
For another data set, the species on record is Homo sapiens. Kind of data set: Selectivity ratio of Ki for human CB2 receptor to Ki for human CB1 receptor. Put shortly:
as §1

For orientation: Ki means a dissociation constant, usually derived from enzyme kinetics or from competition with a known ligand. High values mean a looser hold on the target, low ones a stronger hold on the target.

Sequence of Cannabinoid receptor 2 (P34972 whole entry): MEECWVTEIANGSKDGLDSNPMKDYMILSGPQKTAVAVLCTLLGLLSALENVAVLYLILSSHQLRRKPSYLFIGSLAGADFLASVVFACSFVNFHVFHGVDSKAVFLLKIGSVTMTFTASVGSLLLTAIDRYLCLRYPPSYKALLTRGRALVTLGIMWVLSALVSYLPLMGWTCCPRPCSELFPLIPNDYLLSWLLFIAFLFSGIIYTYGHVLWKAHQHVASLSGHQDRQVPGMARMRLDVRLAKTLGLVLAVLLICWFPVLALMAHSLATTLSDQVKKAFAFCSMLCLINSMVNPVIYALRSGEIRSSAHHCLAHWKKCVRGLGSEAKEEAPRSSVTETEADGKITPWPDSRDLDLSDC
T1 sequence (P21554 whole entry): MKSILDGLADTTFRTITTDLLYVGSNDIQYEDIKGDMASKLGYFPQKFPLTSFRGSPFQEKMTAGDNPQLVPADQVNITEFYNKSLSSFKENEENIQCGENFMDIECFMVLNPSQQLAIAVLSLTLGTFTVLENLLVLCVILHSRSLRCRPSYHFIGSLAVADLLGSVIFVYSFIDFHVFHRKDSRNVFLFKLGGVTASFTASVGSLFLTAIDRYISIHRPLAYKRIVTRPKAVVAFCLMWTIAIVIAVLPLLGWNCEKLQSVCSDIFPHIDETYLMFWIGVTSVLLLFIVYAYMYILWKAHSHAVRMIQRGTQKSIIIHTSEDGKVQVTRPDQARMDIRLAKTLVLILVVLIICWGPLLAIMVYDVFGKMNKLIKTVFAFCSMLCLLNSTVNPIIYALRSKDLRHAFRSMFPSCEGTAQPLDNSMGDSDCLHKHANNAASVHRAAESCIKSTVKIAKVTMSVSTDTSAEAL

As to `Cc1c(C(=O)NC[C@H]2CC[C@@H](CNS(C)(=O)=O)CC2)nn(-c2ccc(Cl)cc2Cl)c1-c1ccc(Cl)cc1`, the Ki on Cannabinoid receptor 1 [1] was 8 nM; at Cannabinoid receptor 2, 960 nM; at Cannabinoid receptor 1 [2], 36 nM. Besides, the permeability in the data set on MDCK was under 1%.

With `Cc1c(C(=O)NCCCCCCCNS(C)(=O)=O)nn(-c2ccc(Cl)cc2Cl)c1-c1ccc(Cl)cc1`, the Ki on Cannabinoid receptor 2 was determined as 780 nM.

`Cc1c(C(=O)NCC2CCC(CNS(N)(=O)=O)CC2)nn(-c2ccc(Cl)cc2Cl)c1-c1ccc(Cl)cc1` (mixture of isomers) yielded a Ki at Cannabinoid receptor 2 of 2310 nM.

Turning to `Cc1c(C(=O)NCc2cccc(CNS(N)(=O)=O)c2)nn(-c2ccc(Cl)cc2Cl)c1-c1ccc(Cl)cc1`, the Ke at Cannabinoid receptor 1 [3] was determined as 4.2 µM.

As for `Cc1c(C(=O)Nc2ccncc2)nn(-c2ccc(Cl)cc2Cl)c1-c1ccc(Cl)cc1`, the Ratio Ki in the data set listed under Homo sapiens is 31. For the same compound, the Ki came out at 13 nM on Cannabinoid receptor 1 [1], 1740 nM at Cannabinoid receptor 2 and 56 nM at Cannabinoid receptor 1 [2].

With `Cc1ccc(NC(=O)c2nn(-c3ccc(Cl)cc3Cl)c(-c3ccc(Cl)cc3)c2C)cn1`, in the data set filed under Homo sapiens, the Ratio Ki stood at 39. In addition, the figures for the Ki at Cannabinoid receptor 1 [1], on Cannabinoid receptor 2 and at Cannabinoid receptor 1 [2] were 26 nM, 4010 nM and 102 nM, respectively.

For the compound `Cc1c(C(=O)NCCCCCCCNS(N)(=O)=O)nn(-c2ccc(Cl)cc2Cl)c1-c1ccc(Cl)cc1`, the Ratio Ki in the data set filed under Homo sapiens was found to be 21. The results for the Ki on Cannabinoid receptor 1 [1], at Cannabinoid receptor 2 and on Cannabinoid receptor 1 [2] were 20 nM, 1010 nM and 49 nM, respectively. Besides, the Ke on Cannabinoid receptor 1 [3] amounted to 0.304 µM.

On to `Cc1c(C(=O)Nc2ccc(C)[n+](C)c2)nn(-c2ccc(Cl)cc2Cl)c1-c1ccc(Cl)cc1`, for which the Ratio Ki in the data set listed under Homo sapiens amounted to 1.3. In addition, the Ki was 786 nM at Cannabinoid receptor 1 [1], 2270 nM on Cannabinoid receptor 2 and 1700 nM at Cannabinoid receptor 1 [2].

Take `Cc1c(C(=O)NCc2ccc(CNS(C)(=O)=O)cc2)nn(-c2ccc(Cl)cc2Cl)c1-c1ccc(Cl)cc1`: the Ke on Cannabinoid receptor 1 [3] worked out at 2.93 µM.

Consider `Cc1c(C(=O)NCC2CCC(CNS(C)(=O)=O)CC2)nn(-c2ccc(Cl)cc2Cl)c1-c1ccc(Cl)cc1` (mixture of isomers), for which the Ki at Cannabinoid receptor 1 [1] is 11 nM; on Cannabinoid receptor 2, 900 nM; at Cannabinoid receptor 1 [2], 55 nM.

For `Cc1c(C(=O)Nc2cc[n+]([O-])cc2)nn(-c2ccc(Cl)cc2Cl)c1-c1ccc(Cl)cc1`, in the data set listed under Homo sapiens, the Ratio Ki was 15. Moreover, the Ki on Cannabinoid receptor 1 [1] amounted to 61 nM; on Cannabinoid receptor 2 it was 4520 nM; on Cannabinoid receptor 1 [2] it was 294 nM. Moreover, the Ke on Cannabinoid receptor 1 [3] turned out to be 1.39 µM.

Regarding `Cc1c(C(=O)NCc2ccc(CNS(N)(=O)=O)cc2)nn(-c2ccc(Cl)cc2Cl)c1-c1ccc(Cl)cc1`, the Ke at Cannabinoid receptor 1 [3] turned out to be 0.376 µM.

Take `Cc1c(C(=O)NCc2cccc(CNS(C)(=O)=O)c2)nn(-c2ccc(Cl)cc2Cl)c1-c1ccc(Cl)cc1`: the Ke on Cannabinoid receptor 1 [3] came out at 2.83 µM.

Take `Cc1c(C(=O)NCCCN(C)CCCNS(C)(=O)=O)nn(-c2ccc(Cl)cc2Cl)c1-c1ccc(Cl)cc1`: the Ke at Cannabinoid receptor 1 [3] was 5.34 µM.

In the data set with MDCK, `Cc1c(C(=O)NC[C@H]2CC[C@@H](CNS(N)(=O)=O)CC2)nn(-c2ccc(Cl)cc2Cl)c1-c1ccc(Cl)cc1` returned a permeability of under 1%. The compound also came in with a Ki on Cannabinoid receptor 2 of 1790 nM.
